Reference: ChEMBL document CHEMBL1770114, “Triamino pyrimidines and pyridines as histamine H(4) receptor modulators” (Bioorg Med Chem Lett, 2011)

What was measured:
Histamine H4 receptor [1] = target: T1, Histamine H4 receptor (Homo sapiens, UniProt Q9H3N8); experiment: Agonist activity at human histamine H4 receptor expressed in human SK-N-MC cells assessed as effect on forskolin-induced cAMP accumulation after 6 hrs; type: functional, cell-based
Method in brief: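 SK-N-MC cells with CRE-driven β-galactosidase reporter. Compound added to medium for 10 min at room temperature, then forskolin (5 µM final), 6 h at 37 °C. Chlorophenol red β-D-galactopyranoside substrate read at A570. α set against histamine (full agonist) = 1.0.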

Histamine H4 receptor [2] = target: T1, Histamine H4 receptor; experiment: Agonist activity at human histamine H4 receptor expressed in human SK-N-MC cells assessed as effect on forskolin-induced cAMP accumulation after 6 hrs relative to histamine; type: functional, cell-based
Method in brief: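 SK-N-MC cells expressing human H4 receptor with a cAMP-responsive-element β-galactosidase reporter. Compound incubated 10 min at room temperature, then forskolin (5 µM final), then 6 h at 37 °C. Cells frozen overnight at -40 °C, lysed in phosphate buffer pH 8, chlorophenolred β-D-galactopyranoside substrate added, absorbance read at 570 nm. α calculated relative to histamine (full agonist) set as 1.0.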

Histamine H4 receptor [3] = target: T1, Histamine H4 receptor; experiment: Displacement of [3H]histamine from human histamine H4 receptor
Histamine H4 receptor [4] = target: T1, Histamine H4 receptor; experiment: Antagonist activity at human histamine H4 receptor expressed in human SK-N-MC cells assessed as inhibition of forskolin-stimulated cAMP accumulation after 6 hrs; type: functional, cell-based; settings: read-out: pA2 (converted)
Method in brief: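 pA2 format on SK-N-MC cells carrying a CRE-controlled β-galactosidase reporter. Cells were preincubated with compound for 10 min, then with histamine agonist for 10 min, then forskolin was added, followed by 6 h at 37 °C. Lysis used phosphate/Mg/Mn buffer at pH 8 with Triton X-100 and β-mercaptoethanol. Chlorophenol red β-D-galactopyranoside turnover was read at 570 nm.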

Structure (SMILES)	EC50 (Histamine H4 receptor [1]) [µM]	Ki (Histamine H4 receptor [3]) [nM]	Kb (Histamine H4 receptor [4]) [nM]	Alpha max (Histamine H4 receptor [2])
CC(C)CNc1cc(N2CCN(C)CC2)cc(N)n1	0.05	2	–	0.51
Nc1nc(N2CCCC2)cc(N2CC3CCCNC3C2)n1 (racemic)	–	40	–	–
CN1CCN(c2cc(NCCO)nc(N)n2)CC1	–	25	–	–
CN[C@@H]1CCN(c2cc(N)nc(N3CCCC3)n2)C1	–	127	–	–
CC(C)Nc1cc(N2CCN(C)CC2)cc(N)n1	0.533	28	–	0.6
CC(C)N(C)c1cc(N2CCN(C)CC2)nc(N)n1	> 10	24	–	–
CN1CCN(c2cc(N)nc(NCc3ccccc3)c2)CC1	–	148	–	–
CN[C@@H]1CCN(c2cc(N)nc(N(C)C(C)C)c2)C1	–	29	–	–
CN[C@H]1CCN(c2cc(N3CCCC3)nc(N)n2)C1	–	83	–	–
CN1CCN(c2cc(N)nc(NCCO)n2)CC1	–	1160	–	–
CN[C@@H]1CCN(c2cc(N)nc(N(C)C(C)C)n2)C1	–	140	–	–
CC(C)Nc1cc(N2CCN(C)CC2)nc(N)n1	0.012	3	–	0.57
CN[C@@H]1CCN(c2cc(N)nc(NCCO)n2)C1	–	255	–	–
CN[C@@H]1CCN(c2cc(NCCO)nc(N)n2)C1	–	44	–	–
CN1CCN(c2cc(N)nc(NCc3ccccc3)n2)CC1	–	1080	–	–
CC(C)CNc1cc(N2CCN(C)CC2)nc(N)n1	> 10	2	1.26	–
Nc1nc(N2CCCC2)cc(N2CC[C@@H](N)C2)n1	–	64	–	–
CN[C@@H]1CCN(c2cc(N)nc(NCc3ccccc3)c2)C1	–	50	–	–
CN[C@@H]1CCN(c2cc(N)nc(NCc3ccccc3)n2)C1	–	69	–	–
CC(C)N(C)c1cc(N2CCN(C)CC2)cc(N)n1	–	189	–	–
CN[C@@H]1CCN(c2cc(N(C)C(C)C)nc(N)n2)C1	–	51	–	–
CC(C)N(C)c1nc(N)cc(N2CCN(C)CC2)n1	–	853	–	–
CN[C@@H]1CCN(c2cc(N3CCCC3)nc(N)n2)C1	> 10	36	7.94	–
CN[C@@H]1CCN(c2cc(N)nc(N3CCCC3)c2)C1	> 10	77	15.8	–
CC(C)Nc1nc(N)cc(N2CCN(C)CC2)n1	–	162	–	–
CN1CCN(c2cc(N)nc(N3CCCC3)n2)CC1	–	132	–	–
CN[C@@H]1CCN(c2cc(NCc3ccccc3)nc(N)n2)C1	–	58	–	–
CC(C)CNc1nc(N)cc(N2CCN(C)CC2)n1	0.086	15	–	0.71
CN1CCN(c2cc(N)nc(N3CCCC3)c2)CC1	> 10	100	20	–

Now from value to compound, other results behind:

EC50 (Histamine H4 receptor [1]) [µM]	Ki (Histamine H4 receptor [3]) [nM]	Kb (Histamine H4 receptor [4]) [nM]	Structure (SMILES)	Alpha max (Histamine H4 receptor [2])
> 10	1	1.58	CN[C@@H]1CCN(c2cc(N)nc(NCC(C)C)n2)C1	–
0.101	1	–	CN1CCN(c2cc(NC3CCCC3)nc(N)n2)CC1	0.46
–	0.3	–	CN1CCN(c2cc(N)nc(NCC(C)(C)C)c2)CC1	–
> 10	6	12.6	CN[C@@H]1CCN(c2cc(N)nc(NC3CCCC3)n2)C1	–
0.011	3	–	CN1CCN(c2cc(N)nc(NC3CCCC3)c2)CC1	0.73
–	20	–	CN1CCN(c2cc(NCc3ccccc3)nc(N)n2)CC1	–
> 10	9	0.398	CN[C@@H]1CCN(c2cc(NC3CCCC3)nc(N)n2)C1	–
> 10	3	10	CN[C@@H]1CCN(c2cc(NC(C)C)nc(N)n2)C1	–
> 10	0.2	1.58	CN[C@@H]1CCN(c2cc(N)nc(NCC(C)C)c2)C1	–
–	0.04	–	CN[C@@H]1CCN(c2cc(N)nc(NCC(C)(C)C)c2)C1	–
> 10	0.9	–	CN[C@@H]1CCN(c2cc(N)nc(NC3CCCC3)c2)C1	–
> 10	6	12.6	CN[C@@H]1CCN(c2cc(N)nc(NC(C)C)n2)C1	–
0.016	10	–	CN1CCN(c2cc(N)nc(NC3CCCC3)n2)CC1	0.63
> 10	3	1.58	CN[C@@H]1CCN(c2cc(N)nc(NC(C)C)c2)C1	–
> 10	8	–	Nc1nc(N2CCCC2)cc(N2CCNCC2)n1	–
> 10	6	2	CN1CCN(c2cc(N3CCCC3)nc(N)n2)CC1	–
